Experiment [1] addresses T1, Gonadotropin-releasing hormone receptor (Rattus norvegicus) (UniProt P30969).
T1 sequence (whole entry): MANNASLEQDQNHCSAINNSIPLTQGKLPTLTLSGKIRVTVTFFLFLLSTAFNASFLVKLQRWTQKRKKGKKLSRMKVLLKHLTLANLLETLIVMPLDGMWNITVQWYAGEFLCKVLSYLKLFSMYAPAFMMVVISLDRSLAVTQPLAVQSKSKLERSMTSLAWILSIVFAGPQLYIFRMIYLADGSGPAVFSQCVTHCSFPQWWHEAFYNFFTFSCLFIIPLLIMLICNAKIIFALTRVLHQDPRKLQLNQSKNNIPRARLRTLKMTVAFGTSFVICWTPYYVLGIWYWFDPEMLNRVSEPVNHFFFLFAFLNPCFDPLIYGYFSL
The experiment is described as follows: In vitro inhibition of LH release in rat pituitary cells at a dose of 1 ug of analogue and 1 ng of LHRH. The experiment is classed as functional, cell-based. The following applies: Pituitary gland cell. The method in brief: (§1)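 Anterior pituitaries from female Sprague-Dawley rats (240-260 g, 18 rats) were minced and dispersed in Gey's solution with trypsin, DNase I and LBBI. Cells were plated in DMEM with 0.45% glucose, 25 mM HEPES, serum, T and 100 nM dexamethasone at about 3.0 × 10^5 cells/mL and cultured 4 days at 37 °C in 8% CO2. Cells were then exposed to antagonist plus 1 ng LHRH in Gey's solution with 0.3% glucose for 2 h. LH in the medium was measured by RIA as ng/mL of RP-3.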

Experiment [2] addresses T1, Gonadotropin-releasing hormone receptor (Rattus norvegicus). The experiment is described as follows: In vitro inhibition of LH release was determined in rat pituitary cells at a dose of 0.1 ug of analogue and 1 ng of LHRH. It counts as functional, cell-based. The following applies: Pituitary gland cell. Summed up:
as §1

The test system of experiment [3] is Rattus norvegicus. The experiment is described as follows: In vivo anti-ovulatory activity (AOA) against LHRH was determined at a dose of 1000 ug in 9 rats. It counts as functional. Summed up:
(§2)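 Female 4-day cycling rats received a single subcutaneous injection of analog in corn oil between 12 and 12:30 p.m. Ova were counted on estrus. Activity is given as the number of ovulating rats over the total rats at each dose.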

Experiment [4] has as its system Rattus norvegicus. The experiment is described as follows: In vivo anti-ovulatory activity (AOA) against LHRH was determined at a dose of 100 ug in 6 rats. The experiment is classed as functional. Summed up: as §2
In experiment [5] the target is T1, Gonadotropin-releasing hormone receptor (Rattus norvegicus). The experiment is described as follows: In vitro inhibition of LH release was determined in rat pituitary cells at a dose of 0.03 ug of analogue and 1 ng of LHRH. It counts as functional, cell-based. As to conditions: Pituitary gland cell. The method in brief:
as §1

The target is the same in experiment [6]. The experiment is described as follows: In vitro antagonistic activity against LH release in rat pituitary cells for control. The experiment is classed as functional, cell-based. The following applies: Pituitary gland cell. Summed up:
as §1

The target is the same in experiment [7]. The experiment is described as follows: In vitro inhibition of LH release was determined in rat pituitary cells at a dose of 0.3 ug of analogue and 1 ng of LHRH. The experiment is classed as functional, cell-based. The following applies: Pituitary gland cell. The method in brief:
as §1

For experiment [8], the species on record is Rattus norvegicus. The experiment is described as follows: In vitro inhibition of LH release in rat pituitary cells at a dose of 1 ng LHRH in absence of the compound. It counts as functional, Pituitary gland cell. On the set-up: unit: ng/mL. Summed up: as §1

Consider `CCNC(=O)[C@@H]1CCCN1C(=O)[C@H](CCCN=C(N)N)NC(=O)[C@H](CC(C)C)NC(=O)[C@@H](Cc1ccc2ccccc2c1)NC(=O)[C@H](Cc1ccc(O)cc1)NC(=O)[C@H](CO)NC(=O)[C@@H](Cc1ccc2ccccc2c1)NC(C)=O`, for which the Activity was determined as 3 in experiment [1]; 5 in experiment [2]; 45 in experiment [5]; 3.2 in experiment [6]; 4 in experiment [7]; 153 in the experiment listed under Rattus norvegicus [8]. Besides, the AOA with Rattus norvegicus [3] is reported as 2; in the experiment with Rattus norvegicus [4], 6.

The values above are taken from ChEMBL document CHEMBL1128487, “Reduced-size antagonists of luteinizing hormone-releasing hormone active in vitro” (1995).
